Converted amounts (≈) assume the structure as drawn. The source made the active and inactive calls. The rule behind the calls is not given here.
How the values were obtained:
[1] = system: Mycobacterium tuberculosis; test: Antimicrobial activity against Mycobacterium tuberculosis H37Rv assessed as reduction in appearance of dense granular cytoplasm by transmission electron microscopy; assay type: functional, organism-based
[2] = system: Mycobacterium tuberculosis H37Rv; test: (§1) Inhibition of Mycobacterium tuberculosis H37Rv FAAL19; details: TDE = time-dependent effect
Outline: (§2)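 Purified enzyme pre-incubated with increasing LAMS concentrations, then activity measured by radio-TLC acyl-adenylation assay. Dose-response data fitted to the Morrison tight-binding equation using enzyme concentration to obtain apparent Ki.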

[3] = system: Mycobacterium tuberculosis H37Rv; test: Stabilization of Mycobacterium tuberculosis H37Rv FACL19 assessed as protection against proteolysis
Outline: (§3)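 Limited tryptic proteolysis of purified protein in the presence of increasing LAMS concentrations. Protection from fragmentation taken as a sign of binding-induced conformational change.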

[4] = system: Mycobacterium tuberculosis; test: Antimicrobial activity against Mycobacterium tuberculosis H37Rv assessed as degeneration of lipid layer in cell wall by transmission electron microscopy; assay type: functional, organism-based
[5] = system: Mycobacterium tuberculosis; test: Antimicrobial activity against Mycobacterium tuberculosis H37Rv assessed decrease in PDIM biosynthesis by [14C]propionate incorporation assay; assay type: functional, organism-based
Outline: (§4)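 Mid-log H37Rv cultures (10 ml) given 5 μCi ^14C-propionate (methylated lipids) or ^14C-acetate (fatty/mycolic acids) plus various LAMS concentrations. Incubated 16 h at 37°C. Mycolic acids and total extractable lipids then analysed.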

[6] = system: Mycobacterium tuberculosis; test: Antimicrobial activity against Mycobacterium tuberculosis H37Rv assessed decrease in mycolic acid biosynthesis by [14C]-acetate incorporation assay; assay type: functional, organism-based; outline: as §4
[7] = system: Mycobacterium tuberculosis; test: Antimicrobial activity against Mycobacterium tuberculosis H37Rv assessed as occurrence of irregular cell shape by transmission electron microscopy; assay type: functional, organism-based
[8] = system: Mycobacterium tuberculosis; test: Antimicrobial activity against Mycobacterium tuberculosis H37Rv assessed as degeneration of peptidoglycan layer in cell wall by transmission electron microscopy; assay type: functional, organism-based
[9] = system: Mycobacterium tuberculosis; test: Antimicrobial activity against Mycobacterium tuberculosis MC2 assessed as concentration required for 100-fold reduction in bacterial CFU; assay type: functional
Outline: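 Susceptibility followed by CFU counts on plates containing various inhibitor concentrations. MIC99 is taken as the concentration causing a 10^2 reduction in colony forming units.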

[10] = system: Mycobacterium tuberculosis H37Rv; test: Binding affinity to Mycobacterium tuberculosis H37Rv FACL28 assessed as noncovalent protein-ligand interaction by mass spectroscopy
Outline: (§5)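 Purified enzyme–inhibitor (EI*) complex extracted with ethyl acetate. Released acyl-AMS detected by mass spectrometry to test for non-covalent versus covalent binding.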

[11] = system: Mycobacterium tuberculosis; test: Antimicrobial activity against Mycobacterium tuberculosis H37Rv assessed decrease in SL-1 biosynthesis by [14C]propionate incorporation assay; assay type: functional, organism-based; outline: as §4
[12] = system: Mycobacterium tuberculosis H37Rv; test: (§6) Inhibition of Mycobacterium tuberculosis H37Rv FACL28; details: TDE = time-dependent effect; outline: as §2
[13] = system: Mycobacterium tuberculosis H37Rv; test: Stabilization of Mycobacterium tuberculosis H37Rv FAAL28 assessed as protection against proteolysis; outline: as §3
[14] = system: Mycobacterium tuberculosis; test: Antimicrobial activity against Mycobacterium tuberculosis H37Rv assessed as concentration required for 100-fold reduction in bacterial CFU; assay type: functional
Outline: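 H37Rv culture serially diluted and plated on Middlebrook 7H10 agar with OADC containing various concentrations of the acyl-AMS analogue. Colonies counted after two weeks at 37°C. MIC is the concentration giving a 10^2-fold CFU reduction.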

[15] = system: Mycobacterium tuberculosis; test: Antimicrobial activity against Mycobacterium tuberculosis H37Rv assessed decrease in fatty acid biosynthesis by [14C]-acetate incorporation assay; assay type: functional, organism-based; outline: as §4
[16] = system: Mycobacterium tuberculosis H37Rv; test: Binding affinity to Mycobacterium tuberculosis H37Rv FAAL19 assessed as noncovalent protein-ligand interaction by mass spectroscopy; outline: as §5
[17] = as §1; outline: as §2
[18] = system: Mycobacterium tuberculosis H37Rv; test: Activity at Mycobacterium tuberculosis H37Rv FACL19 assessed as acy-CoA formation by radio-TLC assay
[19] = as §6; outline: as §2
Rhodococcus sp. = test: Activity at Rhodococcus sp. FAAL expressed in Escherichia coli assessed as palmitoyl-CoA formation at 1 mM by TLC method
Outline: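 Recombinant Rhodococcus ro_4064 protein expressed in E. coli, assayed cell-free with palmitic acid as substrate, with or without 1 mM CoASH. Products separated by TLC and detected by autoradiography.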

[20] = system: Mycobacterium tuberculosis H37Rv; test: Activity at Mycobacterium tuberculosis H37Rv FAAL28 assessed as conversion of lauroyl-AMP to lauryl-CoA by radio-TLC assay

In the case of `CCCCCCCCCCCC(=O)NS(=O)(=O)OC[C@H]1O[C@@H](n2cnc3c(N)ncnc32)[C@H](O)[C@@H]1O`, the Activity [1] is reported as “Active”, the inhibition [2] is reported as “tde” and the Activity [3] is reported as “Dose-dependent effect”. For the same compound, the Activity [4] was “Active”, the Activity [5] was “Active” and the Activity [6] was “Dose-dependent effect”. For the same compound, the Activity [7] was “Active”, the Activity [8] was “Active” and the MIC99 [9] was 215 µM (≈ 114 µg/mL). For the same compound, the Km [10] was 24 µM, the Activity [11] was “Active” and the inhibition [12] was “tde”. The Activity [13] was “Dose-dependent effect”, the MIC99 [14] was 100 µM (≈ 52.9 µg/mL) and the Activity [15] was “inactive”. The Activity [16] was “Active”.
With `CC(C)(COP(=O)(O)OP(=O)(O)OC[C@H]1O[C@@H](n2cnc3c(N)ncnc32)[C@H](O)[C@@H]1OP(=O)(O)O)[C@@H](O)C(=O)NCCC(=O)NCCS` [COENZYME_A] the IC50 [17] was 1.25 µM, the Ki ([17]; read-out: Ki(app)) was 4.9 µM and the Activity [18] was “Active”. The IC50 [19] was 1.2 µM, the Activity (Rhodococcus sp.) was “inactive” and the Activity [20] was “inactive”.
